Screening results (PubChem)
A selection: hits, their analogues and other compounds. The true share with any hit is near 4.1%.
AHR act: human AHR activation | AHR-responsive luciferase reporter cells, luminescence | 320,000 tested, 2.5% active | activation, % at 5 µM | AID 2796; in the data active = activation above about 47%
Target sequence (P35869 whole entry, looked up): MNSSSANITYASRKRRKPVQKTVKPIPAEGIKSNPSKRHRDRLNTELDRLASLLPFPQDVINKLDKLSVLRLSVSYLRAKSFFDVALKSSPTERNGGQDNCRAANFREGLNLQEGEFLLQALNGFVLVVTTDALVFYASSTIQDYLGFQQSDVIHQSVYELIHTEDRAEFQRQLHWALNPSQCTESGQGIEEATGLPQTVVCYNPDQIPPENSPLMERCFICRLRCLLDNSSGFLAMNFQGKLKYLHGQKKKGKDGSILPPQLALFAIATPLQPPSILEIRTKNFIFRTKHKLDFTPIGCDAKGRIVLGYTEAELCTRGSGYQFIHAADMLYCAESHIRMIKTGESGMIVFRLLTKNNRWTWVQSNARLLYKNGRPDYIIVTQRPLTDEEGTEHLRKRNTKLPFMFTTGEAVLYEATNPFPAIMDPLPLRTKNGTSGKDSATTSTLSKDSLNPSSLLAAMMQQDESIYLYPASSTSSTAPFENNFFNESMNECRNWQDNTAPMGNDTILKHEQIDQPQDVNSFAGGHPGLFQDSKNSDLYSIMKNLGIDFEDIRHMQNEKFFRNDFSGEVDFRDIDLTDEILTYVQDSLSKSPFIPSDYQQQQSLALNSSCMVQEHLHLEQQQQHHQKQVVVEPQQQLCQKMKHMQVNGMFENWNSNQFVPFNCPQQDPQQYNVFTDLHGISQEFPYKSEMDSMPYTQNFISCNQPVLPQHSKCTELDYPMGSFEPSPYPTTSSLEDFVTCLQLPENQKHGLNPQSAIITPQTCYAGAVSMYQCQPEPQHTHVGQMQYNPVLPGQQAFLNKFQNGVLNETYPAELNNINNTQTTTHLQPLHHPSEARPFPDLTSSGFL
Tb MetRS inh: Trypanosoma brucei MetRS inhibition. 360,000 tested, 0.4% active. inhibition, % at 11.9 µM. purified T. brucei MetRS, ATP depletion, Kinase-Glo luminescence;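 active = inhibition above a per-plate cutoff of the control wells' mean inhibition plus 3 SD, cut at about 5.5% in these data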
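assay system = parasite MetRS enzyme | timing = 15 min preincubation, 2 h reaction, all 25 °C | evaluation = percent inhibition relative to median high and low control wells | medium = HEPES buffer containing pyrophosphatase, BSA, spermine, DTT | compound = single dose, 11.9 µM final nominal, 0.9% final DMSO | detection = Kinase-Glo luminescence, ATP depletion format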
Efflux pump mplx: inhibitors of Candida antifungal efflux pumps expressed in yeast; 330,000 tested, 0.44% active; inhibition, % at 10 µM; S. cerevisiae Candida pump triplex, Nile Red efflux;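 active = plate passing quality check with inhibition over a set limit, or well fluorescence over plate mean plus 4 SD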;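 note: Nile Red retained in pooled yeast measured as flow cytometry median fluorescence; higher means more Nile Red kept so more efflux inhibition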
TAG inh: reduces triacylglycerol accumulation in H9c2 cells; Nile Red lipid (TAG) fluorescence; cells loaded with 200 µM oleic acid; inhibition, % at 12.5 µM; 230,000 tested, 0.66% active;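 active = pattern-corrected inhibition of lipid staining of at least 50% with the nuclear-stain viability signal not falling by more than 50%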
SMARCA2 act: activators of SMARCA2 function; MG213 cells, MMTV-luciferase reporter, dexamethasone, overnight; activation, % at 9.1 µM; 370,000 tested, 1% active; AID 652017; in the data active = activation above about 7.8%
TbMetRS confirm: confirmation of Trypanosoma brucei MetRS inhibitors | inhibition, % at 11.9 µM | shares compounds with Tb MetRS inh | T. brucei MetRS enzyme, luminescence (ATP depletion) | 1,400 tested, 93% active; in the data active = inhibition above about 7%
Jurkat tox: kills Jurkat cells in T. brucei MetRS counterscreen | 1,400 tested, 12% active | shares compounds with Tb MetRS inh | Jurkat cells viability, ATP luminescence | inhibition, % at 8.3 µM; in the data active = inhibition above about 15%
Tb MetRS inh FP: T. brucei MetRS inhibition, orthogonal assay | shares compounds with Tb MetRS inh | purified T. brucei MetRS, fluorescence polarization | inhibition, % at 11.9 µM | 1,400 tested, 44% active; in the data active = inhibition above about 17%
A number is an active result; i = inactive; nt = no result given.

SMILES	AHR act	Tb MetRS inh	Efflux pump mplx	TAG inh	SMARCA2 act	TbMetRS confirm	Jurkat tox	Tb MetRS inh FP
N#C/C(=C\c1ccc(Sc2ccc(Cl)cc2)o1)c1nc2ccccc2[nH]1	i	i	i	nt	i	nt	nt	nt
CC(C)(C)C1CCc2sc(-c3nnc(CCl)o3)cc2C1 (stereo not drawn)	i	i	i	i	i	nt	nt	nt
CCO[C@H]1OC(C(=O)NCc2nc3ccccc3[nH]2)=C[C@@H](c2ccc(Br)cc2)[C@@H]1CCCO	i	37.8	i	nt	i	80.4	i	56.6
CC(C)NC(=O)CCCOc1ccc(Cl)cc1Cl	i	6.3	i	nt	i	11.0	i	i
CCN(CC)C(=O)CCCOc1ccc(Cl)cc1Cl	i	9.1	i	i	i	16.2	i	i
NC1=NC(=O)/C(=C\c2ccc(-c3ccc(Cl)cc3)o2)S1	51.0	9.1	i	i	i	34.5	21.8	48.6
C=CCNC(=O)NCC1CCN(Cc2ccc(OC)cc2)CC1	nt	nt	nt	nt	i	nt	nt	nt
CCO[C@@H]1OC(C(=O)NCc2nc3ccccc3[nH]2)=C[C@H](C(C)(C)C)[C@H]1CCCO	i	6.4	i	i	i	32.9	71.3	i
CCc1ccc(C2C(=O)c3ccccc3C2=O)cc1	i	6.3	i	i	i	i	i	i
S=c1[nH]nc(CCc2nc3ccccc3[nH]2)n1-c1cccc(Cl)c1	i	7.7	i	i	i	14.1	i	i
O=C(Nc1cccc(F)c1)c1ccccc1	i	i	i	i	i	nt	nt	nt
CCOC(=O)CNC(=O)C1CCCc2c1[nH]c1ccc(Cl)cc21 (stereo not drawn)	i	12.2	i	i	i	19.9	i	i
COc1cccc(-n2c(SCC(=O)N3CCOCC3)nnc2-c2c[nH]c3ccccc23)c1	i	17.5	i	i	i	29.8	i	i
O=C(O)c1cccnc1Oc1ccccc1	i	i	i	i	i	nt	nt	nt
O=c1[nH]c(Nc2ccccc2)cc2ccccc12	i	8.1	i	i	i	i	i	i
C#Cc1ccc([C@H]2C=C(C(=O)NCc3nc4ccccc4[nH]3)O[C@@H](OCC)[C@@H]2CCCO)cc1	i	12.2	i	nt	i	36.0	i	17.0
Cc1cc(C)c(O)c(-c2cc(C(=O)NCCc3ccc(S(N)(=O)=O)cc3)[nH]n2)c1	i	5.7	i	i	i	15.3	i	17.1
COc1ccc(-n2c(SCC(=O)Nc3ccc(Cl)cc3)nc(O)c(Cc3ccccc3)c2=O)cc1	i	47.5	i	i	i	69.9	i	34.6
CCOC(=O)c1ccc(Nc2nc(C)cc(C)n2)cc1	nt	i	i	nt	i	nt	nt	nt
Oc1[nH]c(=S)sc1C=C1N=c2ccccc2=N1	i	6.5	i	i	i	14.6	i	i
Cn1cccc1C=NNC(=O)c1cc(-c2ccc(Cl)cc2)n[nH]1	nt	nt	nt	nt	i	nt	nt	nt
COC(=O)C(Cc1c[nH]c2ccccc12)NC(=O)c1cncc(Br)c1 (stereo not drawn)	i	i	i	nt	i	nt	nt	nt
CCCNC(=O)N1[C@@H](CO)[C@H](c2ccc(C3=CCCC3)cc2)[C@@H]1CN(CC)S(=O)(=O)c1ccccc1[N+](=O)[O-]	nt	nt	nt	nt	i	nt	nt	nt
NS(=O)(=O)c1ccc(CCNC(=O)c2cc(-c3cc(Cl)ccc3O)n[nH]2)cc1	i	31.8	i	i	i	37.5	i	35.6
C=CCn1c(-c2ccc(Cl)cc2)c[nH]c1=S	i	i	i	i	i	nt	nt	nt
SMILES	AHR act	Tb MetRS inh	Efflux pump mplx	TAG inh	SMARCA2 act	TbMetRS confirm	Jurkat tox	Tb MetRS inh FP
O=C(NC1CCCCN(Cc2ccc(Cl)cc2)C1=O)c1c(F)cccc1F (stereo not drawn)	nt	nt	nt	nt	i	nt	nt	nt
Cc1ccccc1N(C)C(=O)C1CCCN1S(=O)(=O)c1cccc2cccnc12 (stereo not drawn)	nt	nt	nt	nt	i	nt	nt	nt
COC(=O)C1=C(C)N(C)C(=NCC2CC2)NC1c1ccc(F)cc1 (stereo not drawn)	nt	nt	nt	nt	i	nt	nt	nt
Cc1ccc(N2C(=O)CC(N(CCc3ccccc3)C(=S)Nc3ccc(N(C)C)cc3)C2=O)cc1 (stereo not drawn)	i	73.9	i	i	i	45.8	i	28.5
O=C(Nc1nnc(COc2ccccc2F)s1)Nc1ccccc1F	i	14.6	i	i	i	25.2	i	i
COc1ccc(OCc2nc(N)nc(Nc3ccccc3)n2)cc1	i	i	i	i	i	nt	nt	nt
O=C(NCc1cccc(Cl)c1)c1cnn2c1NC(c1ccco1)CC2C(F)(F)F (stereo not drawn)	i	10.4	i	nt	i	22.6	i	i
C=C1[C@@H](C)CN[C@@H]1CCO	nt	nt	nt	nt	i	nt	nt	nt
